Experiments:
[1] = ref Wang et al., 2006b, Mi et al., 2008; cited from earlier work
[2] = tested on: BP3 human lymphoma cell line; experiment: Apoptosis, Annexin V-FITC and propidium iodide assay, BP3; type: cell-based
Method in brief: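 BP3 diffuse large B-cell lymphoma cells were grown in RPMI 1640 with 10% FBS and penicillin/streptomycin, then exposed to varying concentrations of test compound for 1 day. They were stained with FITC-Annexin V and propidium iodide and analysed by flow cytometry. Annexin V-negative/PI-negative cells were scored viable. Mean of two independent experiments ± SE.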

Cc1cc2c(C(C)C)c(O)c(O)c(C=O)c2c(O)c1-c1c(C)cc2c(C(C)C)c(O)c(O)c(C=O)c2c1O [(−) Gossypol]
oral MTD [1]: ~50 mg/kg

CN(C)CC[C@H](CSc1ccccc1)Nc1ccc(S(=O)(=O)NC(=O)c2ccc(N3CCN(Cc4ccccc4-c4ccc(Cl)cc4)CC3)cc2)cc1[N+](=O)[O-] [ABT-737]
cytotoxic activity against BP3 cell lines [2]: no cytotoxic activity

— paper PMC3356046 (Frontiers in Oncology, 2011)
